Only some compounds are listed: those with a hit (about 2.6% of all), similar ones and a draw of the others.
CHT allo act: CHT positive allosteric modulators, primary screen, cell-based, membrane potential dye, choline EC20 | High affinity choline transporter 1 (Homo sapiens), Q9GZV3 | CHT-expressing cells; hits give high values; LV-AA mutant CHT in HEK293 cells | B-score at 10 µM | 0.49% of 310,000 active;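 active = initial fluorescence not abnormally high and integrated response B-score, plate-corrected, over 3 SD above library mean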
Target sequence (Q9GZV3 whole entry, looked up): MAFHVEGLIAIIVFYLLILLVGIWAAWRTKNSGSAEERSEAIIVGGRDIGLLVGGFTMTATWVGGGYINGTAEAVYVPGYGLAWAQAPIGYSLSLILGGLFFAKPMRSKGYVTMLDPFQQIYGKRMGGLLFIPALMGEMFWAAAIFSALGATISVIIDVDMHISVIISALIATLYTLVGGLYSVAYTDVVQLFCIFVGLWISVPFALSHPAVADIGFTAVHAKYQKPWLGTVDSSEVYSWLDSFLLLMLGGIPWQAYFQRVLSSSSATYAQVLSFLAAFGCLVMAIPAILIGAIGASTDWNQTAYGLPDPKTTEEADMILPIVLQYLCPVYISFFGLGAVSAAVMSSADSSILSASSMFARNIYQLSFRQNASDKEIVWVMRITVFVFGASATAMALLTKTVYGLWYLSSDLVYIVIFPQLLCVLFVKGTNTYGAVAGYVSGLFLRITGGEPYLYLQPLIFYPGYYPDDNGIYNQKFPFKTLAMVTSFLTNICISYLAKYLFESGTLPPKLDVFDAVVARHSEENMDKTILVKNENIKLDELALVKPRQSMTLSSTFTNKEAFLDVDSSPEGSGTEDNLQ
PolyA inhibitor: polyadenylation inhibitors in yeast reporter cells, primary screen, luminescence, S. cerevisiae. S. cerevisiae SKY197-pL101 polyadenylation reporter, beta-gal luminescence; efflux-impaired pdr1/pdr3 knockout yeast; score 100 = 6 SD above DMSO. activity score, % at 12 µM. 0.02% of 300,000 active;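 active = lowest replicate activity score at least 50, where 100 means six control SD above control mean; inconclusive = lowest score under 50 but half or more replicates reach 50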;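 note: yeast exposed to compound for 9 h at 30 °C; higher score means more reporter readthrough which indicates perturbed polyadenylation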
T cruzi inh: inhibitors of intracellular T. cruzi growth, primary screen, luminescence, NIH3T3 host cells; T. cruzi beta-gal in NIH3T3, 90 h; inhibition, % (test concentration not listed); 1.4% of 300,000 active;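 active = mean inhibition across valid replicates above about 55%, limit read from the data; inconclusive = mean below that limit but half or more replicates reach it; inactive = mean below it, under half of replicates reach it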;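 note: signal also drops with host cell toxicity which is not excluded here; 0% = plate median of DMSO wells and 100% = zero luminescence signal; higher percent means less beta-gal luminescence so fewer parasites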
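Material: NIH/3T3 host cells with β-galactosidase reporter T. cruzi; Input: 5,000 host fibroblasts per well; Medium: DMEM, 2% fetal bovine serum; Compound: 50 nL DMSO compound solution per well; Schedule: 3 h host attachment, then at least 90 h co-culture; Detection: luminescent β-galactosidase signal after 60 min lysis.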
CHT inh: inhibitors of human choline transporter CHT. 0.86% of 310,000 active. CHT-expressing cells, membrane potential dye, choline response; hits give low values. High affinity choline transporter 1 (Homo sapiens), Q9GZV3. B-score at 10 µM;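 active = B-score over 3 SD under the library average, and starting fluorescence ratio not unusually high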;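 note: choline stimulus applied at its EC90 after an EC20 pre-addition; B-score computed on integrated fluorescence ratio after choline addition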
Active calls of the source: *; i = inactive; ? = inconclusive; . = no result shown; ! = a repeat was not active.

SMILES | CHT allo act | PolyA inhibitor | T cruzi inh | CHT inh
CC(C)NC(=O)C1COc2ccccc2O1 (stereo not given) | i | 3 | -21 | i
CC1(OC(=O)c2cccs2)C(=O)C=C2C=C3CCCN3C=C2C1=O (stereo not given) | i | -5 | -14 | -5.3*
Cc1ccc(S(=O)(=O)N(CC(=O)Nc2cccc(N(C)S(C)(=O)=O)c2)c2ccc(Cl)c(Cl)c2)cc1 | i | 3 | 70* | i
Cc1c(O)cccc1C(=O)N[C@@H](CSc1ccccc1)[C@H](O)CN1C[C@H]2CCCC[C@H]2C[C@H]1C(=O)NC(C)(C)C | i | 4 | 67*! | i
CCCCCCCCCCCC(=O)N/N=C/c1ccco1 | i | 82* | -4 | i
Cc1ccc(C(=O)N(C)c2ccc(OCC(=O)N3c4ccc(C)cc4C4CN(C)CCC43)cc2)cc1 (stereo not given) | i | 2 | 68* | i
Cc1cccc(Cn2nnc3c2C(=O)c2ccccc2C3=O)c1 | i | -32 | 61* | i
O=C(CCC1CCCN(Cc2ccc3c(c2)CCO3)C1)NCc1ccc(F)c(F)c1 (stereo not given) | i | 6 | 63* | i
COc1ccccc1-n1c(=O)oc2ccc(Cl)cc2c1=O | i | . | . | -8.5*
Fc1cccc(CSc2nc3ncccc3[nH]2)c1 | i | 3 | -8 | i
Cc1ccc(-c2ccc(=O)n(Cc3c(F)cccc3Cl)n2)cc1 | i | -1 | 3 | i
CC(=O)Nc1nc(C)c(-c2csc(Nc3cccc([N+](=O)[O-])c3)n2)s1 | i | -5 | 55* | i
Cc1ccc(NC(=O)Cn2nnc(C(=O)NCc3ccc(Cl)cc3)c2N)cc1F | i | 9 | -30 | i
CCCCCCCC(=O)N/N=C/c1ccc([N+](=O)[O-])o1 | i | -20 | 47 | i
Cc1ccc(N=c2c([N+](=O)[O-])nn(-c3ccccc3)n2O)c(C)c1 | i | -11 | 53 | i
Cn1c(-c2ccccc2)c(CCO)c2ccccc21 | i | -11 | -4 | i
O=C(c1ccc([N+](=O)[O-])s1)N1CCc2ccccc2C1 | i | -11 | 84* | i
O=C(N/N=C/c1ccc(F)cc1)c1cc[n+]([O-])cc1 | i | 13 | -8 | i
COC(CSc1nc(N)c2c3c(sc2n1)CN(C)CC3)OC | i | 23 | 4 | i
COc1cc(/C=C2/CC/C(=C/c3ccc(O)c(OC)c3)C2=O)ccc1O | i | 61* | -4 | i
COC(=O)c1[nH]c2ccc(C)cc2c1NC(=O)CN1CCCc2ccccc21 | i | 15 | 85* | i
COc1ccc(CCNC(=O)[C@H](C)N2C(=O)N3CCc4c([nH]c5ccccc45)[C@@]3(C)C2=O)cc1 | i | -12 | 62* | i
CC1CCN(S(=O)(=O)c2ccc(NC(=O)CN3CCN(C)CC3)cc2)CC1 | i | 18 | 59* | i
CCCC[n+]1c2ccccc2cc2ccccc21 | i | -31 | 68* | i
Cc1ccc(S(=O)(=O)Nc2cccc(C(=O)NCCCN3CCCC3=O)c2)cc1F | i | -16 | -5 | i
SMILES | CHT allo act | PolyA inhibitor | T cruzi inh | CHT inh
CCCNC(=O)c1ccc(N2CCC3(CC2)CC(c2cccc(Br)c2)=NO3)c(NC(=O)c2ccccc2)c1 | i | 8 | 57* | i
Cc1ccc(C(=O)CNc2ccc(C)c(Cl)c2)cc1 | i | -9 | -24 | i
CC(=O)O[C@H]1C(=O)[C@@]2(C)C([C@H](OC(=O)c3ccccc3)[C@]3(O)C[C@H](OC(=O)[C@H](O)[C@@H](NC(=O)c4ccccc4)c4ccccc4)C(C)=C1C3(C)C)[C@]1(OC(C)=O)CO[C@@H]1C[C@H]2O (stereo not given in full) | i | -6 | 61* | i
O=C(Nc1ccc(OC(F)F)c(Cl)c1)C(c1ccccc1)c1ccccc1 | i | 3 | 60* | i
CC(C)C(Nc1ncnc2c1oc1ccccc12)C(=O)O (stereo not given) | i | 6 | 77* | i
COc1cc(/C=C2/C(=N)N3C(=NC2=O)SN=C3S(C)(=O)=O)ccc1OS(=O)(=O)c1ccccc1 | i | -3 | -14 | -6.2*
CCCCN(C(=O)c1ccc(S(=O)(=O)N2CCCCC2)cc1)C1CCS(=O)(=O)C1 (stereo not given) | . | -7 | 1 | .
O=C1c2cccc3cc([N+](=O)[O-])cc(c23)C(=O)N1CCN1CCCC1 | . | -2 | 56* | .
CCCOc1ncnc2c1[nH]c1ccccc12 | i | 2 | 0 | i

Compound activity as filed in PubChem BioAssay.
